In ChEMBL document CHEMBL1133472, “Synthesis and evaluation of N,N-dialkyl enkephalin-based affinity labels for delta opioid receptors” (J Med Chem, 2000):
Square brackets hold non-standard residues; d marks the D form. Peptide text beside a SMILES is read from it. * marks the point of attachment. ξ: configuration not given here. Tyr(Nα,Nα-Bn2) = O=C([C@H](Cc1ccc(O)cc1)N(Cc1ccccc1)Cc1ccccc1)*; Tyr(Nα,Nα-allyl2) = C=CCN(CC=C)[C@@H](Cc1ccc(O)cc1)C(=O)*; X1 = O=C(C(Cc1ccc(O)cc1)N(Cc1ccccc1)Cc1ccccc1)*; Phe(4-NH2) = Nc1ccc(C[C@H](N)C(=O)O)cc1; Aib = CC(C)(N)C(=O)O; BrAc = O=C(CBr)*; ξA = CC(N)C(=O)O

Assays:
[1] = target: Delta-type opioid receptor (Mus musculus, UniProt P32300); assay: Binding affinity was measured in cloned Opioid receptor delta 1 expressed in CHO cells using [3H]- DPDPE as radioligand.; assay type: cell-based
Outline: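 Mouse δ receptor stably expressed in CHO cells; washed membranes (100 µg protein) incubated 90 min at 22 °C in 50 mM Tris pH 7.4 with 3 mM Mg2+ and peptidase inhibitors (bestatin, captopril, L-leucyl-L-leucine). [3H]DPDPE at 0.5-0.8 nM; nonspecific binding with 10 µM DPDPE. Filtration on PEI-soaked GF/B, scintillation counting.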

Mu-type opioid receptor = Mu-type opioid receptor (Rattus norvegicus, UniProt P33535); assay: Binding affinity was measured in cloned Opioid receptor mu 1 expressed in CHO cells using [3H]- DAMGO as radioligand.; assay type: cell-based
Outline: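 Rat µ receptor stably expressed in CHO cells; membranes (100 µg protein) incubated 90 min at 22 °C in 50 mM Tris pH 7.4 with 3 mM Mg2+ and bestatin, captopril, L-leucyl-L-leucine. [3H]DAMGO at 0.5-0.8 nM; nonspecific binding with 10 µM DAMGO. Filtration on PEI-presoaked GF/B filters, scintillation counting.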

[2] = system: mu (Rattus norvegicus) & delta (Mus musculus) opioid receptors; assay: Ratio of IC50 against mu opioid receptor to that of delta opioid receptor

Sequence of Delta-type opioid receptor (P32300 whole entry): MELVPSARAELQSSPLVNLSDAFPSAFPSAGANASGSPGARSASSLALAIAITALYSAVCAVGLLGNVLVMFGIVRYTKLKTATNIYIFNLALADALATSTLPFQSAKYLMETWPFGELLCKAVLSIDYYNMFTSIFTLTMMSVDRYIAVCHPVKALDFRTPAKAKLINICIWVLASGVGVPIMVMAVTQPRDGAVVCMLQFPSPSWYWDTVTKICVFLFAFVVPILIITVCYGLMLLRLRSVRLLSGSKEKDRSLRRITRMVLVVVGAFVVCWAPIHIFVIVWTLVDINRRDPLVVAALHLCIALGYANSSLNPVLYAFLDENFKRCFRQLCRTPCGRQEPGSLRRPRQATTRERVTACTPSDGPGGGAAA
Sequence of Mu-type opioid receptor (P33535 whole entry, looked up): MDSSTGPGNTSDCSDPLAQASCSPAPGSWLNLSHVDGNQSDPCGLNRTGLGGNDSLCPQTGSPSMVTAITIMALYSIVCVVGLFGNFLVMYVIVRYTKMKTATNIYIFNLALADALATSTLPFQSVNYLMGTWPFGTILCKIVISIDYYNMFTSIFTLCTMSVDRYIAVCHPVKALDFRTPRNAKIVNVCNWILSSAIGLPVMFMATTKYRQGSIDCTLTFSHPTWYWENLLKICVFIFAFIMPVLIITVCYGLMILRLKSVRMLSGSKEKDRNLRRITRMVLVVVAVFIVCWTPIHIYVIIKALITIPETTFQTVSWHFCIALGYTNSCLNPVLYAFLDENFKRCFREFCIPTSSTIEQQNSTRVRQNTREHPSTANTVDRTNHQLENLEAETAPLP

Compound: CC(C)C[C@H](NC(=O)[C@H](Cc1ccc(N=C=S)cc1)NC(=O)CNC(=O)CNC(=O)[C@H](Cc1ccc(O)cc1)N(Cc1ccccc1)Cc1ccccc1)C(=O)O
- IC50 [1]: 0.0349 µM
- IC50 (Mu-type opioid receptor): 1.9 µM
- Ratio [2]: 54

Compound: CC(C)C[C@H](NC(=O)[C@H](Cc1ccc(NCCl)cc1)NC(=O)CNC(=O)CNC(=O)[C@H](Cc1ccc(O)cc1)N(Cc1ccccc1)Cc1ccccc1)C(=O)O
- IC50 [1]: 0.145 µM
- IC50 (Mu-type opioid receptor): 19 µM
- Ratio [2]: 131

Compound: C=CCN(CC=C)[C@@H](Cc1ccc(O)cc1)C(=O)NC(C)(C)C(=O)NC(C)(C)C(=O)N[C@@H](Cc1ccccc1)C(=O)N[C@@H](CC(C)C)C(=O)O (HELM PEPTIDE1{[C=CCN(CC=C)[C@@H](Cc1ccc(O)cc1)C(=O)[*:2]].[Aib].[Aib].F.L}$$$$V2.0)
- IC50 [1]: 0.703 µM
- IC50 (Mu-type opioid receptor): 18.9 µM
- Ratio [2]: 27

Compound: CC(C)C[C@H](NC(=O)[C@H](Cc1ccccc1)NC(=O)CNC(=O)CNC(=O)[C@H](Cc1ccc(O)cc1)N(Cc1ccccc1)Cc1ccccc1)C(=O)O (HELM PEPTIDE1{[O=C([C@H](Cc1ccc(O)cc1)N(Cc1ccccc1)Cc1ccccc1)[*:2]].G.G.F.L}$$$$V2.0)
- IC50 [1]: 0.0782 µM
- IC50 (Mu-type opioid receptor): 1.6 µM
- Ratio [2]: 20

Compound: CC(C)C[C@H](NC(=O)[C@H](Cc1ccc(NC(=O)CBr)cc1)NC(=O)CNC(=O)CNC(=O)C(Cc1ccc(O)cc1)N(Cc1ccccc1)Cc1ccccc1)C(=O)O (stereo partly drawn) (X1-GG[Phe(4-NH2)](BrAc)L-OH)
- Ratio [2]: 61

Compound: CC(C)C[C@H](NC(=O)[C@H](Cc1ccc(NC(=O)CBr)cc1)NC(=O)CNC(=O)CNC(=O)[C@H](Cc1ccc(O)cc1)N(Cc1ccccc1)Cc1ccccc1)C(=O)O ({Tyr(Nα,Nα-Bn2)}-GG[Phe(4-NH2)](BrAc)L-OH)
- IC50 [1]: 0.149 µM
- IC50 (Mu-type opioid receptor): 9.1 µM

Compound: C=CCN(CC=C)[C@@H](Cc1ccc(O)cc1)C(=O)NC(C)(C)C(=O)NC(C)C(=O)N[C@@H](Cc1ccc(N)cc1)C(=O)N[C@@H](CC(C)C)C(=O)O (stereo partly drawn) ({Tyr(Nα,Nα-allyl2)}-[Aib][ξA][Phe(4-NH2)]L-OH)
- IC50 [1]: 1.39 µM
- IC50 (Mu-type opioid receptor): 87.7 µM
- Ratio [2]: 63

Compound: C=CCN(CC=C)[C@@H](Cc1ccc(O)cc1)C(=O)NC(C)C(=O)NC(C)C(=O)N[C@@H](Cc1ccc(NC(=O)CBr)cc1)C(=O)N[C@@H](CC(C)C)C(=O)O (stereo partly drawn) ({Tyr(Nα,Nα-allyl2)}-[ξA][ξA][Phe(4-NH2)](BrAc)L-OH)
- IC50 [1]: 0.392 µM
- IC50 (Mu-type opioid receptor): > 10 µM
